Reference: ChEMBL document CHEMBL5214995, “Orally Bioavailable Quinoxaline Inhibitors of 15-Prostaglandin Dehydrogenase (15-PGDH) Promote Tissue Repair and Regeneration” (J Med Chem, 2022)
In brackets after ≈: the same amount, converted by molar mass. Activity calls are given as the source filed them. The calls are words filed in the database; no cut-off is given here.

Tests used:
[1] = AUC in CD-1 mouse at 10 mg/kg,ip measured upto 1440 mins by LC-MS/MS analysis; assay type: ADME, organism-based; set-up: time < 1440 min, dose 10 mg/kg, route ip; details: in vivo; for AUC: mouse, 24 h
In short: (§1)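 Female CD1 mice were given a single 10 mg/kg IP dose. […] Plasma was extracted with methanol/0.15% formic acid containing N-benzylbenzamide internal standard and analysed by LC-MS/MS against spiked blank-plasma standards. Cmax and AUC were derived by noncompartmental analysis.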

Lung [2] = assay: In vivo activation of PGE2 in C57BL/6J mouse lung tissue assessed as increase in PGE2 level at 5 mg/kg,ip measured after 3 hrs by ELISA; assay type: functional, organism-based
In short: (§2)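 Female C57bl/6J mice aged 8-9 weeks were dosed IP and euthanised 3 h later. Colon and lung were rinsed in ice-cold PBS with indomethacin (5.6 µg/ml), snap-frozen, pulverised, homogenised in cold PBS/indomethacin, sonicated on ice and centrifuged. PGE2 in the supernatant was measured by ELISA in triplicate and normalised to BCA protein as ng PGE2/mg protein.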

Colon [3] = assay: In vivo activation of PGE2 in C57BL/6J mouse colon tissue assessed as increase in PGE2 level at 5 mg/kg,ip measured after 3 hrs by ELISA; assay type: functional, organism-based; in short: as §2
[4] = Cmax in CD-1 mouse at 10 mg/kg,ip measured upto 1440 mins by LC-MS/MS analysis; assay type: ADME, organism-based; set-up: time < 1440 min, dose 10 mg/kg, route ip; details: in vivo; in short: as §1
Mus musculus [5] = assay: Protection against DSS-induced acute ulcerative colitis in […] mouse assessed as increase in colon length at 10 mg/kg,ip measured from 8 to 12 days of administration; assay type: functional, organism-based; details: time 8-12 day
Mus musculus [6] = assay: Protection against DSS-induced acute ulcerative colitis in […] mouse assessed as decrease in cryptitis score at 10 mg/kg,ip measured after 12 days of administration; assay type: functional, organism-based; details: time 12.0 day
[7] = Apparent permeability of the compound from basolateral to apical side in human Caco-2 cells measured upto 120 mins by LC-MS/MS analysis; assay type: ADME, cell-based; details: caco-2, 2 h
In short: (§3)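 Caco-2 cells were grown three weeks on 12-well Transwells in DMEM with 20% FBS and supplements, then washed in HBSS with Ca/Mg and 0.5% FBS. Monolayers were used only if TEER exceeded 800 Ωcm², and TEER was rechecked after the assay.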

[8] = Cmax in CD-1 mouse at 5 mg/kg,iv measured upto 1440 mins by LC-MS/MS analysis; assay type: ADME, organism-based; set-up: dose 5 mg/kg, time < 1440 min, route iv; details: in vivo, 24 h
In short: (§4)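 Female CD1 mice received a single 10 mg/kg PO or 5 mg/kg IV dose in 10% DMSO, 25% PEG400, 1% Tween-80 and 64% D5W (pH 7.4). Groups of three were killed at 0–1440 min, with blood taken by cardiac puncture into ACD. Plasma was extracted into methanol with formic acid and internal standard, and drug was quantified by LC-MS/MS against spiked blank-plasma standards. Cmax and AUC came from noncompartmental analysis.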

[9] = Apparent permeability of the compound from apical to basolateral side in human Caco-2 cells measured upto 120 mins by LC-MS/MS analysis; assay type: ADME, cell-based; details: caco-2, 2 h; in short: as §3
Mus musculus [10] = assay: Protection against DSS-induced acute ulcerative colitis in […] mouse assessed as decrease in cryptitis score at 40 mg/kg,po measured after 12 days of administration; assay type: functional, organism-based; details: time 12.0 day
[11] = Cmax in CD-1 mouse at 10 mg/kg,po measured upto 1440 mins by LC-MS/MS analysis; assay type: ADME, organism-based; set-up: dose 10 mg/kg, time < 1440 min, route po; details: in vivo, 24 h; in short: as §4
Colon [12] = assay: animal or person; details: Mus musculus, C57BL/6J, po, 0.5 h, read-out: INH
Mus musculus [13] = assay: Protection against DSS-induced acute ulcerative colitis in […] mouse assessed as increase in body weight at 40 mg/kg,po measured upto 12 days of administration; assay type: functional, organism-based; details: time <= 12.0 day
Mus musculus [14] = assay: […] activity against bone marrow transplanted mouse model assessed as increase in total WBC repopulation at 10 mg/kg,ip bid measured by flow cytometry after 15 days post-transplant recovery period; assay type: functional, organism-based; details: time 15.0 day
Mus musculus [15] = assay: Protection against DSS-induced acute ulcerative colitis in […] mouse assessed as increase in body weight at 10 mg/kg,ip measured from 7 to 12 days of administration; assay type: functional, organism-based; details: time 7-12 day
[16] = Oral bioavailability in CD-1 mouse at 10 mg/kg measured upto 1440 mins by LC-MS/MS analysis; assay type: ADME, organism-based; details: in vivo, 24 h; in short: as §4
Lung [17] = assay: In vivo activation of PGE2 in C57BL/6J mouse lung tissue assessed as increase in PGE2 level at 2.5 mg/kg,ip measured after 3 hrs by ELISA; assay type: functional, organism-based; in short: as §2
[18] = AUC in CD-1 mouse at 5 mg/kg,iv measured upto 1440 mins by LC-MS/MS analysis; assay type: ADME, organism-based; set-up: dose 5 mg/kg, time < 1440 min, route iv; details: in vivo, 24 h; in short: as §4
Mus musculus [19] = assay: […] activity against bone marrow transplanted mouse model assessed as increase in RBC repopulation at 10 mg/kg,ip bid measured by flow cytometry after 15 days post-transplant recovery period; assay type: functional, organism-based; details: Erythrocyte, time 15.0 day
[20] = Aqueous solubility of the compound under shaking condition by LC-MS/MS analysis; assay type: physicochemical; details: buffer
[21] = AUC in CD-1 mouse at 10 mg/kg,po measured upto 1440 mins by LC-MS/MS analysis; assay type: ADME, organism-based; set-up: time < 1440 min, dose 10 mg/kg, route po; details: in vivo, 24 h; in short: as §4
Colon [22] = assay: In vivo activation of PGE2 in C57BL/6J mouse colon tissue assessed as increase in PGE2 level at 2.5 mg/kg,ip measured after 3 hrs by ELISA; assay type: functional, organism-based; in short: as §2
Mus musculus [23] = assay: Protection against DSS-induced acute ulcerative colitis in […] mouse assessed as increase in colon length at 40 mg/kg,po measured after 12 days of administration; assay type: functional, organism-based; details: time 12.0 day
Colon [24] = assay: animal or person; details: Mus musculus, C57BL/6J, po, 1.5 h, read-out: INH

SMILES: Cl.Nc1ncc(-c2cnc3ccc(C(=O)N4CCCCC4)cc3n2)cc1Cl
- AUC at 24 h ([1]; CD-1, mouse): 2870 ng·h/mL
- Activity (Lung [2]): Active
- Activity (Colon [3]): Active
- Cmax ([4]; CD-1, mouse, read-out: Cmax): 3000 ng/mL

SMILES: Cn1ccc2cc(-c3cnc4ccc(C(=O)N5CCCCC5)cc4n3)ccc2c1=O
- Activity (Mus musculus [5]): Active
- Activity (Mus musculus [6]): Active
- AUC [1]: 517 µg·min/mL
- Papp [7]: 34 10^-6 cm/s
- Cmax [8]: 3000 ng/mL
- Papp [9]: 45 10^-6 cm/s
- Activity (Mus musculus [10]): Active
- Cmax [11]: 950 ng/mL
- inhibition in vivo at 20 mg/kg (Colon [12]): > 90%
- Activity (Mus musculus [13]): Active
- Activity (Mus musculus [14]): Active
- Activity (Mus musculus [15]): Active
- Activity (Lung [2]): Active
- F [16]: 63%
- Activity (Lung [17]): Active
- AUC [18]: 205 µg·min/mL
- Activity (Colon [3]): Active
- Activity (Mus musculus [19]): Active
- Cmax ([4]; mouse, 24 h): 6400 ng/mL
- solubility thermodynamic [20]: 56 µg/mL (≈ 141 µM)
- AUC [21]: 256 µg·min/mL
- Activity (Colon [22]): Active
- Activity (Mus musculus [23]): Active
- inhibition in vivo at 20 mg/kg (Colon [24]): > 80%

SMILES: O=C(c1ccc2ncc(-c3ccc4c(=O)[nH]ccc4c3)nc2c1)N1CCCCC1
- AUC [1]: 270 µg·min/mL
- Cmax ([4]; mouse, 24 h): 7400 ng/mL
- solubility thermodynamic [20]: 4 µg/mL (≈ 10.4 µM)

SMILES: O=C(c1ccc2ncc(-c3ccc4ncccc4c3)nc2c1)N1CCCCC1
- solubility thermodynamic [20]: 55 µg/mL (≈ 149 µM)

SMILES: O=C(c1ccc2ncc(-c3ccc4cnccc4c3)nc2c1)N1CCCCC1
- solubility thermodynamic [20]: 14 µg/mL (≈ 38 µM)
